Results gathered from unrelated publications.
In brackets after ≈: the same amount, converted by molar mass.
Organism: Escherichia coli

Structure (SMILES) | test | test system | setting | quantity | result
CCC(CCCCCCCCCCc1cc(O)cc(O)c1)C(C)C (centres unmarked) | microbial growth | – | – | IC50 | 34.3 µM
O=C(O)c1cn(C2CC2)c2cc(N3CCNCC3)c(F)cc2c1=O | microbial killing | – | – | MBC | 19 µM
O=C(Sc1cccccc1=O)c1ccccc1 | microbial growth, broth dilution | ATCC35218 | – | MIC80 | 19.8 µM (≈ 4.8 µg/mL)
Cc1c(NN=C(C#N)C2=NC(=O)CS2)c(=O)n(-c2ccccc2)n1C | microbial killing, broth dilution | – | – | MBC | 0.25 µg/mL
COC(=O)c1cc(-c2cccc(NC(=S)Nc3ccc(F)cc3F)c2)on1 | microbial growth, broth dilution | ATCC25922 | – | MIC | > 64 µg/mL
CC1(C)S[C@@H]2[C@H](NC(=O)[C@H](N)c3ccccc3)C(=O)N2[C@H]1C(=O)O | microbial growth, well diffusion | ATCC35218 | 60000 µg/mL | inhibition zone | 15 mm
CCCCCCCCCCCCCCCCCCCCc1cc(O)cc(O)c1 | microbial growth | – | – | IC50 | > 200 µM
CCCCCCCCCCCC(=O)OC[C@H]1O[C@@H](n2cc(C)c(=O)[nH]c2=O)C[C@@H]1O | microbial killing, broth dilution | – | – | MBC | 16 µg/mL
COC(=O)c1cc(-c2cccc(NC(=O)Nc3cc(Cl)ccc3Cl)c2)on1 | microbial growth, broth dilution | ATCC25922 | – | MIC | > 64 µg/mL
O=C(N/N=C/c1ccc([N+](=O)[O-])o1)c1ccc(O)cc1 | microbial growth | – | – | MIC90 | 31.2 µg/mL (≈ 114 µM)
COC(=O)c1cc(-c2cccc(NC(=O)Nc3ccc(F)cc3F)c2)on1 | microbial growth, broth dilution | ATCC25922 | – | MIC | > 64 µg/mL
CC(C)CCCCCCCCCCCCCCCc1cc(O)cc(O)c1 | microbial growth | – | – | IC50 | 70.2 µM
COC(=O)c1cc(-c2cccc(NC(=S)Nc3ccc(Cl)cc3)c2)on1 | microbial growth, broth dilution | ATCC25922 | – | MIC | > 64 µg/mL
Cc1cc(/C=C2\Sc3ccccc3N2CCCN2CCC(C)CC2)c2ccccc2[n+]1C.[I-] | microbial growth, broth dilution | ATCCBAA2469 | – | MIC | 1 µg/mL
